Assay results: ChEMBL document CHEMBL5120861, “Short peptide pharmacophores developed from protein phosphatase-1 disrupting peptides (PDPs)” (Bioorg Med Chem, 2022)
pEC50: −log10 of the molar value. Active and inactive are the calls of the source. The calls are words filed in the database; no cut-off is given here. Where a SMILES comes first, the peptide text is derived from it. [ ]: non-standard residue; d: D form. 1Nal = N[C@@H](Cc1cccc2ccccc12)C(=O)O; 2Nal = N[C@@H](Cc1ccc2ccccc2c1)C(=O)O; NMeR = CN[C@@H](CCCNC(=N)N)C(=O)O; NMeF = CN[C@@H](Cc1ccccc1)C(=O)O; hArg = N=C(N)NCCCC[C@H](N)C(=O)O; β3hR = N=C(N)NCCC[C@H](N)CC(=O)O; Cha = N[C@@H](CC1CCCCC1)C(=O)O; Gly(cPr) = N[C@H](C(=O)O)C1CC1; β3hK = NCCCC[C@H](N)CC(=O)O; Orn = NCCC[C@H](N)C(=O)O

biological target: not listed separately; experiment: (§1) Disruption of PP1 holoenzyme (unknown origin) interaction with protein inhibitor 2 assessed as increase in PP1 phosphatase activity by measuring increase in fluorescence using DiFMUP as substrate enzyme preincubated with I2 for ten mins followed by compound treatment for 20 mins followed by substrate addition by fluorescence based analysis; design: species or system Homo sapiens; conditions: not given

Row | Compound | pEC50
1 | CC(C)[C@H](NC(=O)[C@H](CCCNC(=N)N)NC(=O)[C@H](N)CCCCN)C(=O)N[C@@H](Cc1cnc[nH]1)C(=O)N[C@@H](Cc1ccccc1)C(N)=O | 5.59
2 | CC[C@H](C)[C@H](NC(=O)[C@@H](NC(=O)[C@H](CCC(=O)O)NC(=O)[C@H](C)NC(=O)[C@H](C)NC(=O)[C@H](CCC(=O)O)NC(=O)[C@H](Cc1ccc(C(=O)c2ccccc2)cc1)NC(=O)[C@H](Cc1ccccc1)NC(=O)[C@@H](NC(=O)[C@@H](NC(=O)[C@H](CCCNC(=N)N)NC(=O)[C@H](C)NC(=O)[C@H](CC(N)=O)NC(=O)[C@H](CCCCN)NC(=O)[C@H](CCCNC(=N)N)NC(=O)[C@H](CCCCN)NC(=O)[C@H](CCCNC(=N)N)NC(=O)[C@H](CCCCN)NC(=O)[C@@H]1CCCN1C(=O)[C@H](CCCNC(=N)N)NC(=O)[C@H](CCCCN)NC(=O)[C@H](CCCNC(=N)N)NC(=O)[C@H](CCCNC(=N)N)NC(C)=O)C(C)C)[C@H](C)O)[C@@H](C)CC)C(N)=O | 6.63
3 | CC(=O)N[C@@H](CCCNC(=N)N)C(=O)N[C@H](C(=O)N[C@H](C(=O)N[C@@H](Cc1ccccc1)C(N)=O)[C@@H](C)O)C(C)C (Ac-RVTF-NH2) | 4.07
4 | CC(=O)N[C@@H](CCCNC(=N)N)C(=O)N[C@H](C(=O)N[C@H](C(=O)N[C@@H](Cc1ccccc1)C(=O)O)[C@@H](C)O)C(C)C (Ac-RVTF-OH) | < 3.30
5 | CC(C)[C@H](NC(=O)[C@@H](NC(=O)[C@@H](N)Cc1ccccc1)[C@@H](C)O)C(=O)N[C@@H](CCCNC(=N)N)C(=O)O (H-FTVR-OH) | < 3.30
6 | CC(C)[C@H](NC(=O)[C@H](CCCNC(=N)N)NC(=O)[C@@H](N)CCCCN)C(=O)N[C@@H](Cc1cnc[nH]1)C(=O)N[C@@H](Cc1cccc2ccccc12)C(N)=O (H-KRVH[1Nal]-NH2) | 5.60
7 | CC(C)[C@H](NC(=O)[C@H](CCCNC(=N)N)NC(=O)[C@@H](N)CCCCN)C(=O)N[C@@H](Cc1c[nH]cn1)C(=O)N[C@@H](Cc1ccc2ccccc2c1)C(N)=O (H-KRVH[2Nal]-NH2) | 5.82
8 | CC(C)[C@H](NC(=O)[C@H](CCCNC(=N)N)NC(=O)[C@@H](N)CCCCN)C(=O)N[C@@H](Cc1cnc[nH]1)C(=O)N[C@@H](CC1CCCCC1)C(N)=O (H-KRVH[Cha]-NH2) | 4.28
9 | CC(C)[C@H](NC(=O)[C@H](CCCNC(=N)N)NC(=O)[C@@H](N)CCCCN)C(=O)N[C@@H](Cc1c[nH]cn1)C(=O)N(C)[C@@H](Cc1ccccc1)C(N)=O (H-KRVH[NMeF]-NH2) | 4.63
10 | N=C(N)NCCC[C@H](NC(=O)[C@@H](N)CCCCN)C(=O)N[C@H](C(=O)N[C@@H](Cc1c[nH]cn1)C(=O)N[C@@H](Cc1ccccc1)C(N)=O)C1CC1 (H-KR[Gly(cPr)]HF-NH2) | 5.68
11 | CC(C)[C@H](NC(=O)[C@@H](N)CCCCN)C(=O)N[C@H](C(=O)N[C@@H](Cc1ccccc1)C(=O)O)[C@@H](C)O (H-KVTF-OH) | < 3.30
12 | CC(C)[C@H](NC(=O)[C@H](CCCNC(=N)N)N(C)C(=O)[C@@H](N)CCCCN)C(=O)N[C@@H](Cc1cnc[nH]1)C(=O)N[C@@H](Cc1ccccc1)C(N)=O (H-K[NMeR]VHF-NH2) | 5.33
13 | CC(C)[C@H](NC(=O)[C@H](CCCCNC(=N)N)NC(=O)[C@@H](N)CCCCN)C(=O)N[C@@H](Cc1cnc[nH]1)C(=O)N[C@@H](Cc1ccccc1)C(N)=O (H-K[hArg]VHF-NH2) | 5.77
14 | CC(C)[C@H](NC(=O)C[C@H](CCCNC(=N)N)NC(=O)[C@@H](N)CCCCN)C(=O)N[C@@H](Cc1c[nH]cn1)C(=O)N[C@@H](Cc1ccccc1)C(N)=O (H-K[β3hR]VHF-NH2) | 3.69
15 | CC(C)[C@H](NC(=O)[C@@H](N)CCCNC(=N)N)C(=O)N[C@@H](CC(=O)O)C(=O)N[C@@H](Cc1ccccc1)C(=O)O (H-RVDF-OH) | < 3.30
16 | CC(C)[C@H](NC(=O)[C@@H](N)CCCNC(=N)N)C(=O)N[C@@H](Cc1ccccc1)C(=O)N[C@@H](Cc1ccccc1)C(=O)O (H-RVFF-OH) | < 3.30
17 | CC(C)[C@H](NC(=O)[C@@H](N)CCCNC(=N)N)C(=O)N[C@@H](Cc1cnc[nH]1)C(=O)N[C@@H](Cc1ccccc1)C(=O)O (H-RVHF-OH) | 4.16
18 | CC(C)[C@H](NC(=O)[C@@H](N)CCCNC(=N)N)C(=O)N[C@@H](CCCCN)C(=O)N[C@@H](Cc1ccccc1)C(=O)O (H-RVKF-OH) | 3.60
19 | CC(C)[C@H](NC(=O)[C@@H](N)CCCNC(=N)N)C(=O)N[C@@H](CC(N)=O)C(=O)N[C@@H](Cc1ccccc1)C(=O)O (H-RVNF-OH) | 3.66
20 | CC(C)[C@H](NC(=O)[C@@H](N)CCCNC(=N)N)C(=O)N[C@@H](CCC(N)=O)C(=O)N[C@@H](Cc1ccccc1)C(=O)O (H-RVQF-OH) | 3.65
21 | CC(C)[C@H](NC(=O)[C@@H](N)CCCNC(=N)N)C(=O)N[C@@H](CO)C(=O)N[C@@H](Cc1ccccc1)C(=O)O (H-RVSF-OH) | < 3.30

Row | Compound | pEC50
22 | CC(C)[C@H](NC(=O)[C@@H](N)CCCNC(=N)N)C(=O)N[C@H](C(=O)N[C@@H](Cc1ccccc1)C(N)=O)[C@@H](C)O (H-RVTF-NH2) | 4.00
23 | CC(C)[C@H](NC(=O)[C@@H](N)CCCNC(=N)N)C(=O)N[C@H](C(=O)N[C@@H](Cc1ccccc1)C(=O)O)[C@@H](C)O (H-RVTF-OH) | 3.63
24 | CC(C)[C@H](NC(=O)[C@@H](N)CCCNC(=N)N)C(=O)N[C@H](C(=O)N[C@@H](Cc1c[nH]c2ccccc12)C(=O)O)[C@@H](C)O (H-RVTW-OH) | 3.59
25 | CC(C)[C@H](NC(=O)[C@@H](N)CCCNC(=N)N)C(=O)N[C@H](C(=O)N[C@@H](Cc1ccc(O)cc1)C(=O)O)[C@@H](C)O (H-RVTY-OH) | < 3.30
26 | CC(C)[C@H](NC(=O)[C@@H](N)CCCNC(=N)N)C(=O)N[C@H](C(=O)N[C@H](Cc1ccccc1)C(=O)O)[C@@H](C)O (H-RVT[dF]-OH) | < 3.30
27 | CC(C)[C@H](NC(=O)[C@@H](N)CCCNC(=N)N)C(=O)N[C@@H](Cc1c[nH]c2ccccc12)C(=O)N[C@@H](Cc1ccccc1)C(=O)O (H-RVWF-OH) | 3.98
28 | CC(C)[C@H](NC(=O)[C@@H](N)CCCNC(=N)N)C(=O)N[C@@H](C(=O)N[C@@H](Cc1ccccc1)C(=O)O)[C@H](C)O (H-RV[dT]F-OH) | < 3.30
29 | CC(C)[C@@H](NC(=O)[C@@H](N)CCCNC(=N)N)C(=O)N[C@H](C(=O)N[C@@H](Cc1ccccc1)C(=O)O)[C@@H](C)O (H-R[dV]TF-OH) | < 3.30
30 | CC(C)[C@H](NC(=O)[C@H](CCCNC(=N)N)NC(=O)[C@@H](N)CCCN)C(=O)N[C@@H](Cc1c[nH]cn1)C(=O)N[C@@H](Cc1ccccc1)C(N)=O (H-[Orn]RVHF-NH2) | 5.39
31 | CC(C)[C@@H](NC(=O)[C@H](NC(=O)[C@H](N)Cc1ccccc1)[C@H](C)O)C(=O)N[C@H](CCCNC(=N)N)C(=O)O (H-[dF][dT][dV][dR]-OH) | < 3.30
32 | CC(C)[C@H](NC(=O)[C@H](N)CCCNC(=N)N)C(=O)N[C@H](C(=O)N[C@@H](Cc1ccccc1)C(=O)O)[C@@H](C)O (H-[dR]VTF-OH) | < 3.30
33 | CC(C)[C@H](NC(=O)[C@H](N)CCCNC(=N)N)C(=O)N[C@H](C(=O)N[C@H](Cc1ccccc1)C(=O)O)[C@@H](C)O (H-[dR]VT[dF]-OH) | < 3.30
34 | CC(C)[C@@H](NC(=O)[C@H](N)CCCNC(=N)N)C(=O)N[C@@H](C(=O)N[C@@H](Cc1ccccc1)C(=O)O)[C@H](C)O (H-[dR][dV][dT]F-OH) | < 3.30
35 | CC(C)[C@H](NC(=O)[C@H](CCCNC(=N)N)NC(=O)[C@@H](N)CCCCNC(=N)N)C(=O)N[C@@H](Cc1cnc[nH]1)C(=O)N[C@@H](Cc1ccccc1)C(N)=O (H-[hArg]RVHF-NH2) | 5.18
36 | CC(C)[C@H](NC(=O)[C@H](CCCNC(=N)N)NC(=O)C[C@@H](N)CCCCN)C(=O)N[C@@H](Cc1c[nH]cn1)C(=O)N[C@@H](Cc1ccccc1)C(N)=O (H-[β3hK]RVHF-NH2) | 5.01
37 | CC(C)[C@H](NC(=O)[C@H](CCCNC(=N)N)NC(=O)C[C@@H](N)CCCNC(=N)N)C(=O)N[C@@H](Cc1cnc[nH]1)C(=O)N[C@@H](Cc1ccccc1)C(N)=O (H-[β3hR]RVHF-NH2) | 5.49
38 | Ac-KRVHF-NH2 | 5.77
39 | Ac-KRVHF-OH | 5.49
40 | H-KHVHF-NH2 | 4.61
41 | H-KRVHF-OH | 5.82
42 | H-RRVHF-OH | 5.57

tested on: HeLa; experiment: Induction of calcium release in human HeLa cells and measured for 30 mins by fluorescent Ca2+-indicator dye Fluo-4 based fluorescence microscopy; type: functional, cell-based; conditions: not given
Summary of the method: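 HeLa Kyoto cells in low-glucose DMEM, 10% FBS, seeded day before to ~80% confluency; loaded with 0.5 μM Fluo-4 in HEPES imaging buffer pH 7.4 (1.2 mM CaCl2) 30 min rt, washed; confocal imaging ex 488/em 516 nm, 2 min baseline, compound added, recorded 30 min; responder cells counted. Calcium-free variant: CaCl2 omitted, 250 μM EGTA.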

Row | Compound | Activity
43 | N=C(N)NCCC[C@H](NC(=O)[C@@H](N)CCCCN)C(=O)N[C@H](C(=O)N[C@@H](Cc1c[nH]cn1)C(=O)N[C@@H](Cc1ccccc1)C(N)=O)C1CC1 (H-KR[Gly(cPr)]HF-NH2) | Active
44 | CC(C)[C@H](NC(=O)[C@H](CCCNC(=N)N)N(C)C(=O)[C@@H](N)CCCCN)C(=O)N[C@@H](Cc1cnc[nH]1)C(=O)N[C@@H](Cc1ccccc1)C(N)=O (H-K[NMeR]VHF-NH2) | Active
45 | CC(C)[C@H](NC(=O)[C@H](CCCNC(=N)N)NC(=O)[C@@H](N)CCCN)C(=O)N[C@@H](Cc1c[nH]cn1)C(=O)N[C@@H](Cc1ccccc1)C(N)=O (H-[Orn]RVHF-NH2) | Active
46 | CC(C)[C@H](NC(=O)[C@H](CCCNC(=N)N)NC(=O)C[C@@H](N)CCCNC(=N)N)C(=O)N[C@@H](Cc1cnc[nH]1)C(=O)N[C@@H](Cc1ccccc1)C(N)=O (H-[β3hR]RVHF-NH2) | Active

same assay, conditions: DDE = dose-dependent effect

Row | Compound | Activity
47 | CC(C)[C@H](NC(=O)[C@H](CCCCNC(=N)N)NC(=O)[C@@H](N)CCCCN)C(=O)N[C@@H](Cc1cnc[nH]1)C(=O)N[C@@H](Cc1ccccc1)C(N)=O (H-K[hArg]VHF-NH2) | Dde

species: Homo sapiens; experiment: as §1, with “as substrate at 500 uM enzyme preincubated” for “as substrate enzyme preincubated”; conditions: not given

Row | Activity | Compound
48 | Active | CC(C)[C@@H](NC(=O)[C@@H](Cc1cnc[nH]1)NC(=O)[C@H](N)Cc1ccccc1)C(=O)N[C@H](CCCNC(=N)N)C(=O)O
49 | Active | CC[C@H](C)[C@H](NC(=O)[C@@H](N)CCCNC(=N)N)C(=O)N[C@H](C(=O)N[C@@H](Cc1ccccc1)C(=O)O)[C@@H](C)O (H-RITF-OH)
50 | Active | CC(C)C[C@H](NC(=O)[C@@H](N)CCCNC(=N)N)C(=O)N[C@H](C(=O)N[C@@H](Cc1ccccc1)C(=O)O)[C@@H](C)O (H-RLTF-OH)
51 | Active | CC(C)[C@H](NC(=O)[C@@H](N)CCCNC(=N)N)C(=O)N[C@@H](CCC(=O)O)C(=O)N[C@@H](Cc1ccccc1)C(=O)O (H-RVEF-OH)
52 | Active | CC(C)[C@H](NC(=O)[C@@H](N)CCCNC(=N)N)C(=O)NCC(=O)N[C@@H](Cc1ccccc1)C(=O)O (H-RVGF-OH)
53 | Active | CC(C)[C@H](NC(=O)[C@@H](NC(=O)[C@@H](N)CCCNC(=N)N)C(C)C)C(=O)N[C@@H](Cc1ccccc1)C(=O)O (H-RVVF-OH)
54 | Active | CC(C)[C@H](NC(=O)[C@@H](N)CCCNC(=N)N)C(=O)N[C@@H](Cc1ccc(O)cc1)C(=O)N[C@@H](Cc1ccccc1)C(=O)O (H-RVYF-OH)
